Measured values reported in ChEMBL document CHEMBL1129059, “Antitumor properties of some 2-[(dimethylamino)methyl]phenylgold(III) complexes” (J Med Chem, 1996).
Where “and” joins values, the source holds several entries; their conditions need not be identical. Equal entries are not always repeated.

Experiments:
[1] = Range is evaluated. (Highest IC50/Lowest IC50); assay type: functional
[2] = Solubility at 25 degrees Celsius in water; assay type: physicochemical; details: buffer
In short: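 5–10 mg sample was tumbled in 5.0 mL water at 25 °C for 24 h and filtered. The solution was diluted as needed and gold was quantified with 1 ppm indium as internal standard.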

HX62 cell line = test: Compound was tested for in vitro growth inhibition of Ovarian carcinoma cell line panel HX62; assay type: functional, cell-based, Homo sapiens
In short: (§1)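 Ovarian lines grown as monolayers in DMEM with 10% FBS, insulin, hydrocortisone and L-glutamine under 6% CO2. Cells were seeded at 3–5 × 10³/well and left to attach overnight. Compounds were freshly dissolved in DMA or water and applied for 96 h in quadruplicate wells. Growth was measured by SRB and reported as IC50.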

A2780 [3] = test: Compound was tested for in vitro growth inhibition of Ovarian carcinoma cell line panel A2780-R; assay type: functional, cell-based, Homo sapiens; in short: as §1
CH1 [4] = test: Compound was tested for in vitro growth inhibition of Ovarian carcinoma cell line panel CH1-R; assay type: functional, cell-based; in short: as §1
SK-OV-3 [5] = test: Compound was tested for in vitro growth inhibition of Ovarian carcinoma cell line panelSK-OV-3; assay type: functional, cell-based, Homo sapiens; in short: as §1
[6] = Solubility at 25 degrees Celsius in 1-Octanol; assay type: physicochemical
In short: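 A sample was tumbled in 1-octanol at 25 °C for 24 h and filtered. An aliquot was evaporated and the residue taken up in dilute aqua regia. Gold content was determined as for the aqueous samples, with indium as internal standard.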

HT-1376 = test: Compound was tested for in vitro growth inhibition of primary panel tumor cell line HT1376; assay type: functional, cell-based, Homo sapiens
In short: (§2)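 Primary-panel lines kept in L15, RPMI 1640 plus pyruvate, or MEM, each with 10% FBS. Cells were seeded at 5×10^4–10^5 cells/mL, preincubated 24 h, then exposed 4 h to 0–200 μg/mL from a 2 mg/mL stock in 10% DMA/PBS. After washout and 72 h further growth, cells were read by SRB. IC50 was the concentration giving 50% survival versus untreated controls.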

ZR-75-1 = test: Compound was tested for in vitro growth inhibition of primary panel tumor cell line ZR-75-1; assay type: functional, cell-based, Homo sapiens; in short: as §2
SW-620 [7] = test: Compound was tested for in vitro growth inhibition of primary panel tumor cell lines SW620; assay type: functional, cell-based, Homo sapiens; in short: as §2
CH1 [8] = test: Compound was tested for in vitro growth inhibition of Ovarian carcinoma cell line panel CH1; assay type: functional, cell-based; in short: as §1
A2780 [9] = test: Compound was tested for in vitro growth inhibition of Ovarian carcinoma cell line panel A2780; assay type: functional, cell-based, Homo sapiens; in short: as §1
SK-OV-3 [10] = test: Compound was tested for in vitro growth inhibition of primary panel tumor cell lines SK-OV-3; assay type: functional, cell-based, Homo sapiens; in short: as §2
SW 1116 = test: Compound was tested for in vitro growth inhibition of primary panel tumor cell line SW1116; assay type: functional, cell-based, Homo sapiens; in short: as §2
HT-29 = test: Compound was tested for in vitro growth inhibition of primary panel tumor cell line HT-29/219; assay type: functional, cell-based, Homo sapiens; in short: as §2
SW-620 [11] = test: Compound was tested for in vitro growth inhibition of primary panel tumor cell line SW620; assay type: functional, cell-based, Homo sapiens; in short: as §2
SK-OV-3 [12] = test: Compound was tested for in vitro growth inhibition of primary panel tumor cell line SK-OV-3; assay type: functional, cell-based, Homo sapiens; in short: as §2
SK-OV-3 [13] = test: Compound was tested for in vitro growth inhibition of Ovarian carcinoma cell line panel SK-OV-3; assay type: functional, cell-based, Homo sapiens; in short: as §1

Substance | Range [1] | Solubility [2] [µM] | IC50 (HX62 cell line) [µM] | IC50 (A2780 [3]) [µM] | IC50 (CH1 [4]) [µM] | IC50 (SK-OV-3 [5]) [µM] | Solubility [6] [µM] | IC50 (HT-1376) [µM] | IC50 (ZR-75-1) [µM] | IC50 (SW-620 [7]) [µM] | IC50 (CH1 [8]) [µM] | IC50 (A2780 [9]) [µM] | IC50 (SK-OV-3 [10]) [µM] | IC50 (SW 1116) [µM] | IC50 (HT-29) [µM] | IC50 (SW-620 [11]) [µM] | IC50 (SK-OV-3 [12]) [µM] | IC50 (SK-OV-3 [13]) [µM]
Bis(thiocyanato)[2-(dimethylamino)methyl]phenyl-C,N]gold-(III) [listing 1 of 2 here] | 7.6 and 19.5 | – | – | – | – | – | – | – | – | – | – | – | – | – | – | – | – | –
Dichloro[2-(dimethylamino)methyl]phenyl-C,N]gold-(III) | – | 250 | 57 | 47 | 22 | 109 | 920 | 30 | 27 | 124 | 13 | 8.2 | 45 | 119 | 55 | – | – | –
Bis(thiocyanato)[2-(dimethylamino)methyl]phenyl-C,N]gold-(III) [listing 2 of 2 here] | – | 130 | 31 | 26 | 11 | – | 780 | 6.7 | 34 | – | 10 | 2 | – | 47 | 25 | 51 | 20 | 39
